Measurements taken from EPA's CvTdb concentration-time database.

Legend:
Rat [1] = test: concentration in plasma after dosing; settings: dosed: Wyeth-14643, 5.0 mg/kg, oral, Male, Sprague-Dawley
Rat [2] = test: concentration in plasma after dosing; settings: 2 h; dosed: Bis 2-Chloroethoxy Methane; 40 mg/kg; iv; Male; Harlan Sprague Dawley
Rat [3] = test: concentration in heart after dosing; settings: 4 h; dosed: Bis 2-Chloroethoxy Methane; 20 mg/kg; iv; Female; F344
Rat [4] = test: concentration in liver after dosing; settings: 40 min; dosed: Bis 2-Chloroethoxy Methane; 20 mg/kg; iv; Female; F344
Rat [5] = test: concentration in thymus after dosing; settings: 5 h; dosed: Bis 2-Chloroethoxy Methane; 20 mg/kg; iv; Male; F344
Rat [6] = test: concentration in liver after dosing; settings: 5 h; dosed: Bis 2-Chloroethoxy Methane; 20 mg/kg; iv; Male; F344
Rat [7] = test: concentration in brain after dosing; settings: 0.5 h; dosed: Fluorotelomer alcohol 8+2; 24 mg/kg; oral; Male; Harlan Sprague Dawley
Rat [8] = test: concentration in plasma after dosing; settings: 1 h; dosed: Di-n-butyl phthalate; 20 mg/kg; iv; Male; Sprague-Dawley
Rat [9] = test: concentration in liver after dosing; settings: 864 h; dosed: Perfluorodecanoic acid; 10 mg/kg; oral; Male; Harlan Sprague Dawley
Rat [10] = test: concentration in plasma after dosing; settings: dosed: Perfluorodecanoic acid, 2 mg/kg, iv, Male, F344
Rat [11] = test: concentration in liver after dosing; settings: 864 h; dosed: Perfluorodecanoic acid; 10 mg/kg; oral; Female; Harlan Sprague Dawley
Rat [12] = test: concentration in thymus after dosing; settings: 40 min; dosed: Thiodiglycolic Acid; 20 mg/kg; iv; Female; Harlan Sprague Dawley
Rat [13] = test: concentration in plasma after dosing; settings: 4 h; dosed: Thiodiglycolic Acid; 20 mg/kg; iv; Female; Harlan Sprague Dawley
Rat [14] = test: concentration in heart after dosing; settings: 3 h; dosed: Thiodiglycolic Acid; 20 mg/kg; iv; Female; Harlan Sprague Dawley
Rat [15] = test: concentration in plasma after dosing; settings: 40 min; dosed: dichloroacetic acid; 100 mg/kg; oral; Male; F344
Rat [16] = test: concentration in plasma after dosing; settings: dosed: dichloroacetic acid, 100 mg/kg, oral, Male, F344
Rat [17] = test: concentration in plasma after dosing; settings: dosed: dichloroacetic acid, 40 mg/kg, oral, Female, Harlan Sprague Dawley
human = test: concentration in blood after dosing; negative times count back from the end of exposure; settings: dosed: trichloroethylene, inhalation
Procedure, shortened: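 Concentration-versus-time or amount-versus-time points were compiled from published in vivo toxicokinetic studies and from two structured collections. The studies were found by PubMed searching, classifier screening and manual review. Points were mostly digitised from plot screenshots with WebPlotDigitizer, otherwise copied from tables, and kept in the reported units. Dose, route, subject details and medium were curated by hand from each paper, and sampling and analytical methods follow each source and were often unreported.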

rat [18] = test: concentration in plasma after dosing; negative times count back from the end of exposure; settings: dosed: trichloroethylene, inhalation, duration: 4 hr, female, F344

Cc1cccc(Nc2cc(Cl)nc(SCC(=O)O)n2)c1C
Rat [1]
Settings	concentration in plasma [ng/mL]
2 h	1920
6 h	999

ClCCOCOCCCl [Bis 2-Chloroethoxy Methane]
Settings	concentration in heart [ng/g]	concentration in liver [ng/g]	concentration in plasma [ng/mL]	concentration in thymus [ng/g]
Rat [2]	–	–	1290	–
Rat [3]	55.5	–	–	–
Rat [4]	–	734	–	–
Rat [5]	–	–	–	49
Rat [6]	–	42.7	–	–

OCCC(F)(F)C(F)(F)C(F)(F)C(F)(F)C(F)(F)C(F)(F)C(F)(F)C(F)(F)F [Fluorotelomer alcohol 8+2]
Settings	concentration in brain [ng/g]
Rat [7]	1810

CCCCOC(=O)c1ccccc1C(=O)O [Mono-n-butyl phthalate]
Settings	concentration in plasma [ng/mL]
Rat [8]	2550

O=C(O)C(F)(F)C(F)(F)C(F)(F)C(F)(F)C(F)(F)C(F)(F)C(F)(F)C(F)(F)C(F)(F)F [Perfluorodecanoic acid]
Settings	concentration in liver [ng/g]
Rat [9]	54300
Rat [11]	59300

Rat [10]
Settings	concentration in plasma [ng/mL]
12 h	4670
1200 h	1400

O=C(O)CSCC(=O)O [Thiodiglycolic Acid]
Settings	concentration in heart [ng/g]	concentration in plasma [ng/mL]	concentration in thymus [ng/g]
Rat [12]	–	–	3420
Rat [13]	–	360	–
Rat [14]	1150	–	–

O=C(O)C(Cl)Cl [dichloroacetic acid]
Settings	concentration in plasma [ng/mL]
Rat [15]	13800

concentration in plasma [ng/mL]
Settings	0.25 h	1.5 h	6 h	10 min
Rat [16]	13300	–	32800	–
Rat [17]	–	2780	–	6310

O=C(O)C(Cl)(Cl)Cl [trichloroacetic acid]
Settings	concentration in blood [mg/kg]	concentration in plasma [ng/mL]
human, 0 h, 1348 mg, duration: 2 hr - 20 min	3	–
human, 0 h, 1681 mg, duration: 2 hr - 20 min	2.8	–
human, 0 h, 3907 mg, duration: 2 hr - 20 min	3	–
human, 0.5 h, 1348 mg, duration: 2 hr - 20 min	3.5	–
human, 0.5 h, 1681 mg, duration: 2 hr - 20 min	3.6	–
human, 0.5 h, 3907 mg, duration: 2 hr - 20 min	3.9	–
human, 1 h, 1348 mg, duration: 2 hr - 20 min	3.7	–
human, 1 h, 1681 mg, duration: 2 hr - 20 min	3.9	–
human, 1 h, 3907 mg, duration: 2 hr - 20 min	4.5	–
human, 1.5 h, 1348 mg, duration: 2 hr - 20 min	4.1	–
human, 1.5 h, 1681 mg, duration: 2 hr - 20 min	4.5	–
human, 1.5 h, 3907 mg, duration: 2 hr - 20 min	5.3	–
human, 2 h, 1348 mg, duration: 2 hr - 20 min	4.5	–
human, 2 h, 1681 mg, duration: 2 hr - 20 min	5.2	–
human, 2 h, 3907 mg, duration: 2 hr - 20 min	5.4	–
human, 21 h, 1348 mg, duration: 2 hr - 20 min	13.3	–
human, 21 h, 1681 mg, duration: 2 hr - 20 min	13.6	–
human, 21 h, 3907 mg, duration: 2 hr - 20 min	17.8	–
rat [18], -0.5889 h, 600.4 ppm, during exposure	–	15300
rat [18], -3.292 h, 600.4 ppm, during exposure	–	1380
rat [18], -3.75 h, 600 ppm, during exposure	–	5790

human
Settings	concentration in blood
-1.833 h, 1348 mg, duration: 2 hr - 20 min, during exposure	0.6 mg/kg
-1.833 h, 1681 mg, duration: 2 hr - 20 min, during exposure	0.4 mg/kg
-1.833 h, 3907 mg, duration: 2 hr - 20 min, during exposure	0.7 mg/kg
-1 h, 1348 mg, duration: 2 hr - 20 min, during exposure	1.4 mg/kg
-1 h, 1681 mg, duration: 2 hr - 20 min, during exposure	1.1 mg/kg
-1 h, 3907 mg, duration: 2 hr - 20 min, during exposure	1.6 mg/kg
-0.5 h, 1348 mg, duration: 2 hr - 20 min, during exposure	2.3 mg/kg
-0.5 h, 1681 mg, duration: 2 hr - 20 min, during exposure	1.7 mg/kg
-0.5 h, 3907 mg, duration: 2 hr - 20 min, during exposure	2.3 mg/kg
0.1859 h, 100 ppm, duration: 4 hr, person	3830 ng/mL
0.2626 h, 100 ppm, duration: 4 hr, person	3950 ng/mL
0.4953 h, 100 ppm, duration: 4 hr, person	4150 ng/mL
0.7295 h, 100 ppm, duration: 4 hr, person	3520 ng/mL
1.042 h, 100 ppm, duration: 4 hr, person	4390 ng/mL
2.008 h, 100 ppm, duration: 4 hr, person	4230 ng/mL
2.056 h, 100 ppm, duration: 4 hr, person	4950 ng/mL
4.002 h, 100 ppm, duration: 4 hr, person	5130 ng/mL
4.087 h, 100 ppm, duration: 4 hr, person	5830 ng/mL
5.968 h, 100 ppm, duration: 4 hr, person	6280 ng/mL
6.071 h, 100 ppm, duration: 4 hr, person	5770 ng/mL
8.056 h, 100 ppm, duration: 4 hr, person	6100 ng/mL
8.086 h, 100 ppm, duration: 4 hr, person	6680 ng/mL
10.05 h, 100 ppm, duration: 4 hr, person	6680 ng/mL
10.13 h, 100 ppm, duration: 4 hr, person	7050 ng/mL
12.03 h, 100 ppm, duration: 4 hr, person	7200 ng/mL
12.16 h, 100 ppm, duration: 4 hr, person	7480 ng/mL
14.01 h, 100 ppm, duration: 4 hr, person	7110 ng/mL
14.05 h, 100 ppm, duration: 4 hr, person	7820 ng/mL
16 h, 100 ppm, duration: 4 hr, person	7960 ng/mL
16.01 h, 100 ppm, duration: 4 hr, person	7740 ng/mL
17.81 h, 100 ppm, duration: 4 hr, person	8690 ng/mL
17.98 h, 100 ppm, duration: 4 hr, person	7930 ng/mL
41.89 h, 100 ppm, duration: 4 hr, person	8480 ng/mL
44.06 h, 100 ppm, duration: 4 hr, person	9620 ng/mL
65.95 h, 100 ppm, duration: 4 hr, person	6780 ng/mL
67.63 h, 100 ppm, duration: 4 hr, person	7420 ng/mL
89.84 h, 100 ppm, duration: 4 hr, person	6470 ng/mL
91.02 h, 100 ppm, duration: 4 hr, person	5310 ng/mL
324 s, 100 ppm, duration: 4 hr, person	3160 ng/mL

human, 100 ppm, duration: 4 hr, person, during exposure
Settings	concentration in blood [ng/mL]
-3.454 h	294
-3.442 h	210
-3.04 h	620
-2.832 h	741
-1.998 h	1360
-1.982 h	1680
-1.033 h	2270
-0.8992 h	2830

rat [18]
Settings	concentration in plasma [ng/mL]
0.2413 h, 600.4 ppm	25200
0.5005 h, 600.4 ppm	28200
0.963 h, 600 ppm	24500
2.113 h, 600 ppm	33800
4.901 h, 600.4 ppm	36600
5.077 h, 600 ppm	46200
20.89 h, 600.4 ppm	8380
21.02 h, 600 ppm	25300
28.48 h, 600.4 ppm	3970
29.96 h, 600 ppm	14100
30 s, 600 ppm	21100
44.93 h, 600.4 ppm	1220
45.37 h, 600 ppm	8190
241 s, 600.4 ppm	15900
